Screening data deposited in PubChem BioAssay by The Scripps Research Institute Molecular Screening Center.
Rows were chosen to be rich in hits. Some 3.9% of all compounds tested hit in one or more screens of this group.
TAAR1 antag: human TAAR1 antagonists, primary screen, Fluo-8 calcium fluorescence, CHO RD-HGA16 cells; antagonist; inhibition, % at 3 µM; actives 1.5% (n = 360,000); AID 624466, 2012;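 active = inhibition above a per-plate cutoff, the mean inhibition of test compounds on that plate plus 3 SD, cut at about 49% in these data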;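 also: 0% = DMSO plus EC80 beta-PEA response and 100% = DMSO alone without agonist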
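Material: RD-HGA16 CHO cells with stable hTAAR1 and Gα16; Dosing: single nominal final test compound concentration of 3 µM; Schedule: seeding 17-24 h prior, 75-min 37 °C, 30-min RT dye loading; Detection: kinetic Fluo-8 calcium fluorescence measurement; Measure: % inhibition from peak post-agonist over basal fluorescence ratio; Benchmarks: vehicle and agonist controls.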
OX1R antag-1: OX1R (HCRTR1) antagonists, primary screen, fluorescence, CHO/OX1R cells, Fluo-8 calcium, orexin A; actives 0.43% (n = 330,000); AID 434989, 2010; Fluo-8 calcium fluorescence; Orexin/Hypocretin receptor type 1 (Homo sapiens), O43613; inhibition, % at 5 µM;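 active = inhibition above its plate's threshold, mean inhibition of all tested compounds on the plate plus 3 SD, cut at about 37% in these data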;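 also: 0% = orexin A challenge wells and 100% = SB-334867-A antagonist wells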
Target sequence (O43613 whole entry, looked up): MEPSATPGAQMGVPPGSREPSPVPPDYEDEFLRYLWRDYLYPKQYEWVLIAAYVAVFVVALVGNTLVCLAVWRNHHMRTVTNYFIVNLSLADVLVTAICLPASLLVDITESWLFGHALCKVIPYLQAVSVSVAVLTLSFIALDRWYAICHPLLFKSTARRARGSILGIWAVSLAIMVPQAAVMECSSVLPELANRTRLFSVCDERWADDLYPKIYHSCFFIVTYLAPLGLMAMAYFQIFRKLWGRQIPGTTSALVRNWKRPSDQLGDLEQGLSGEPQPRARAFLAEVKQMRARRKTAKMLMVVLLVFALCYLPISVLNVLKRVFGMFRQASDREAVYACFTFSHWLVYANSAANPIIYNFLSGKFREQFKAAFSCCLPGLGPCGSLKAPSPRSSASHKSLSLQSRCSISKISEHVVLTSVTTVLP
OX1R antag-2: antagonists of human orexin 1 receptor (OX1R) | Orexin/Hypocretin receptor type 1 (Homo sapiens), O43613 | OX1R-expressing cells, FRET antagonist read-out | inhibition, % at 6.6 µM | actives 1.8% (n = 330,000) | AID 485270, 2010; in the data active = inhibition mostly above about 38%, no sharp cut-off; inactive = mostly below about 40%;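 also: 0% = agonist challenge alone and 100% = reference antagonist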
TAAR1 ag: human TAAR1 agonists, primary screen, Fluo-8 calcium fluorescence, CHO RD-HGA16 cells | vehicle wells 0%, saturating PEA agonist 100% | activation, % at 3 µM | actives 0.99% (n = 360,000) | AID 624467, 2012;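 active = activation above the mean activation of all test compounds in the run plus 3 SD, cut at about 38% in these data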
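Assay system: CHO-derived RD-HGA16 cells with stable Gα16 and human TAAR1; timing: 17-24 h seeding, 75 min 37 °C dye, 30 min RT; read-out: % activation from peak over basal fluorescence ratio, DMSO-to-PEA scaled; measured by: kinetic Fluo-8 calcium fluorescence; benchmarks: low control DMSO, high control PEA (EC100); doses: 3 µM single concentration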
CHO parental Ca: ATP-evoked calcium signal inhibitors, parental CHO, primary screen, counter-screen for OX1R antagonist project, cell-based, fluorescence, Fluo-8 calcium dye; parental CHO-K1, ATP-induced calcium, Fluo-8 fluorescence; inhibition, % at 5.6 µM; actives 0.63% (n = 330,000); AID 463079, 2010;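 active = inhibition above that plate's mean sample inhibition plus 3 SD, cut at about 26% in these data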;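 also: 0% = ATP-challenged DMSO wells and 100% = DMSO wells without ATP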
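Assay system: untransfected parental CHO cell line. Also added: ATP agonist challenge. Dosing: one dose, 5.6 µM nominal. Measured by: Fluo-8 fluorescence. Read-out: % inhibition. Benchmarks: ATP wells versus no-ATP DMSO wells. Repeats: no replicates.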
OX1R Ca confirm: OX1R (HCRTR1) antagonists, confirmation, fluorescence, CHO/OX1R cells, Fluo-8 calcium, orexin A. inhibition, % at 5 µM. shares compounds with OX1R antag-1. orexin A calcium Fluo-8 fluorescence. actives 38% (n = 1,100); in the data active = inhibition above about 29%;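 also: 0% = agonist challenge alone and 100% = reference antagonist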
CHO Ca counter: ATP-evoked calcium inhibition in parental CHO, counter-screen for OX1R antagonist project, cell-based, fluorescence, CHO-K1, triplicate. shares compounds with OX1R antag-1. ATP-induced calcium, Fluo-8 fluorescence. inhibition, % at 5.6 µM. actives 9.3% (n = 1,100);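 active = inhibition above a per-plate limit, the mean inhibition of that plate's test compounds plus 3 SD, cut at about 25% in these data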;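 also: 0% = ATP challenge with DMSO and 100% = DMSO without ATP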
OX1R HTRF confirm: OX1R (HCRTR1) antagonists, confirmation, cell-based, HTRF; shares compounds with OX1R antag-2; OX1R-expressing cells, HTRF antagonist assay; inhibition, % at 6.6 µM; actives 49% (n = 1,800); AID 492964, 2010; in the data active = inhibition above about 55%;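 also: CHO cells expressing OX1R stimulated with orexin A at about EC80; 0% = agonist challenge alone and 100% = reference antagonist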
CHO-K1 HTRF cnt: signal inhibition in parental CHO-K1 cells, counter-screen for OX1R antagonist project, cell-based, HTRF. shares compounds with OX1R antag-2. HTRF counterscreen. inhibition, % at 6.6 µM. actives 48% (n = 1,800). AID 493232, 2011; in the data active = inhibition above about 17%;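 also: 0% = agonist challenge with vehicle and 100% = vehicle alone without agonist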
An asterisk follows results filed as active; / = no result shown.

SMILES	TAAR1 antag	OX1R antag-1	OX1R antag-2	TAAR1 ag	CHO parental Ca	OX1R Ca confirm	CHO Ca counter	OX1R HTRF confirm	CHO-K1 HTRF cnt
COc1ccc(/C=N/NC(=O)c2ccc3ccccc3c2)cc1OS(=O)(=O)c1ccc(NC(C)=O)cc1	74*	60*	63*	12	18	41*	13	53	-1
COc1ccc(/C=N/NC(=O)c2nnn(-c3nonc3N)c2CN(C)c2ccccc2)cc1	-8	44*	50*	12	-5	31*	3	83*	2
CN(c1ccccc1)S(=O)(=O)c1cccc(NC(=O)COc2ccccc2)c1	53*	37	14	7	-7	19	-4	/	/
Oc1ccccc1-c1nnc(-c2ccc(C(F)(F)F)cc2)o1	-13	-21	6	0	-19	/	/	/	/
OC(c1ccccc1)(c1ccccc1)C1CCN(CCCOc2cccc(C(F)(F)F)c2)CC1	36	/	/	32	/	/	/	/	/
CCC(C)NC(=O)c1nn(Cc2ccccc2)c(=O)c2ccccc12 (stereo not given)	-33	-32	25	0	-22	/	/	/	/
CCOC(=O)c1ccc2nc(NC(=O)c3ccco3)sc2c1	8	25	81*	8	-5	35*	-2	86*	18*
CSc1cccc(NC(=O)C2CCCN(S(=O)(=O)c3cccs3)C2)c1 (stereo not given)	40	42*	61*	0	-8	50*	4	78*	-2
Cc1nc(N2CCN(c3ccccc3)CC2)nc2c1C(=O)CC(C)C2 (stereo not given)	2	-15	7	13	-13	/	/	/	/
CSc1cccc(NC(=O)C2CCCN2S(=O)(=O)c2ccc(Br)s2)c1 (stereo not given)	-2	98*	89*	10	-7	93*	-16	91*	-1
COc1ccc(C(c2sc3nc(C)nn3c2O)N2CCc3ccccc3C2)cc1 (stereo not given)	-1	-18	22	34	-13	/	/	/	/
O=C1NCC(c2ccccc2)C1C(=O)N/N=C\c1ccc(-c2cccc(Cl)c2Cl)o1 (stereo not given)	28	87*	101*	18	-6	69*	2	87*	0
Cc1ccc([C@H]2C[C@@H](O)[C@H](n3cc(C4CC4)nn3)CN2C(=O)c2cccs2)cc1	-4	/	/	1	/	/	/	/	/
CCC1CN(S(=O)(=O)c2cc(-c3cc(C)no3)ccc2OC)c2cc(C)ccc2O1 (stereo not given)	-36	63*	73*	-2	-28	27	-9	86*	2
Cc1c(C(=O)NCc2cccc(Cl)c2)sc(=O)n1Cc1ccc(F)cc1	18	/	/	2	/	/	/	/	/
Cc1ccc(C)c(C(O)c2ncc(-c3ccc(Cl)cc3)[nH]2)c1 (stereo not given)	13	/	/	11	/	/	/	/	/
Cc1ccc(Nc2nnc(SCC(=O)Nc3ccc(S(=O)(=O)N4CCOCC4)cc3)s2)cc1	1	-17	13	9	-8	/	/	/	/
Cn1c(CNc2nc(-c3ccccc3)cs2)nnc1SCC(=O)N1CCc2ccccc21	0	47*	80*	3	-14	22	-11	55	2
COc1ccc(NC(=O)c2cc3c([nH]c4ccccc43)c(C)n2)cc1	-7	26	96*	1	3	7	-1	24	11
O=C(CCNC(=O)c1ccco1)NCCN1C(=O)S/C(=C\c2ccc(F)cc2)C1=O	15	45*	47*	7	-12	19	3	90*	24*
